Source: PubChem BioAssay
An excerpt weighted towards active compounds, which were near 1.8% of everything screened.
Cneo AK release – Cryptococcus neoformans lysis via adenylate kinase release. lysis activity, % at 15 µM. AID 651654. C. neoformans lysis, adenylate kinase release luminescence, 4 h; normalised: neutral wells 0, clomiphene wells 100. 360,000 tested, 0.2% active;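 active = mean lysis activity across replicates of at least 80%, whatever share of replicates individually reach that level; inactive = mean lysis activity below 80%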
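Material – log-phase Cryptococcus neoformans yeast cells · Input – 5 × 10^6 yeast cells/mL · Medium – fresh YPD growth medium · Doses – single compound concentration per well · Timing – static 4 h at 37 °C with compound, 1 h detection · Detection – adenylate kinase release luminescence · Read-out – signal increase indicating cell lysis · Control set – Clomiphene as positive lysis control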
rRNA inh HTS – inhibits bacterial ribosomal RNA function over humanized ribosomes; E. coli WT GFP vs humanized-ribosome RFP mutants, fluorescence, 24 h; active compounds read low; DMSO median 0, no signal -100; 350,000 tested, 1.6% active; GFP signal change (wild-type ribosome), % (no concentration beside the values); AID 720706;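 active = significant combined selectivity score with lowered wild-type GFP, culture density cut under 30%, mutant RFP and density less affected; inactive = any of these conditions unmet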
MT1-MMP act inh – blocks activation of human MT1-MMP; 360,000 tested, 0.061% active; HT1080 RFP-PRO-GFP cells, GFP/RFP ratio fluorescence, overnight; percent of plate control window, DMSO zero; P50281; AID 651647; GFP/RFP ratio change, % at 20 µM;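 active = GFP/RFP ratio change of at least 30% with cell ATP level not reduced by more than half and red fluorescence within 50% of control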
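system = RFP-PRO-GFP reporter HT1080 cells | dosing = 20 µM single dose, 1% DMSO | timing = overnight cell settling, then overnight compound exposure, 37 °C, 5% CO2 | read-out basis = GFP/RFP fluorescence ratio | controls = DMSO and RFP-L50D-GFP cell wells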
SKN-1 inh – C. elegans SKN-1 inhibition. C. elegans VP596 Pgst-4::GFP/RFP ratio, acrylamide-induced, 24 h. inhibition, % at 21.8 µM. 360,000 tested, 0.49% active. AID 624304;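 active = interference check ratio from 0.5 to 1.5 plus GFP to RFP signal ratio inhibition reaching or exceeding a fixed threshold, cut at about 30% in these data, passing the limit was not always enough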
iPSC survival up – increases survival of single human iPS cells; survival enhancement, % at 20 µM; hiPSC single-cell survival, ATPlite luminescence; 100% = ROCK inhibitor wells, 0% = DMSO; 360,000 tested, 0.044% active; AID 602274; in the data active = survival enhancement above about 18%;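 note: cells exposed to compounds for 16 hours before the ATP read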
DAGLB inh – diacylglycerol lipase beta (human) inhibition. Q8NCG7. HEK293T DAGLB membrane lysate, EnzChek fluorogenic substrate. inhibition, % at 5.17 µM. 340,000 tested, 0.059% active; in the data active = inhibition above about 34%;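 note: 0% = enzyme with vehicle and 100% = wells lacking enzyme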
Target sequence (Q8NCG7 whole entry, looked up): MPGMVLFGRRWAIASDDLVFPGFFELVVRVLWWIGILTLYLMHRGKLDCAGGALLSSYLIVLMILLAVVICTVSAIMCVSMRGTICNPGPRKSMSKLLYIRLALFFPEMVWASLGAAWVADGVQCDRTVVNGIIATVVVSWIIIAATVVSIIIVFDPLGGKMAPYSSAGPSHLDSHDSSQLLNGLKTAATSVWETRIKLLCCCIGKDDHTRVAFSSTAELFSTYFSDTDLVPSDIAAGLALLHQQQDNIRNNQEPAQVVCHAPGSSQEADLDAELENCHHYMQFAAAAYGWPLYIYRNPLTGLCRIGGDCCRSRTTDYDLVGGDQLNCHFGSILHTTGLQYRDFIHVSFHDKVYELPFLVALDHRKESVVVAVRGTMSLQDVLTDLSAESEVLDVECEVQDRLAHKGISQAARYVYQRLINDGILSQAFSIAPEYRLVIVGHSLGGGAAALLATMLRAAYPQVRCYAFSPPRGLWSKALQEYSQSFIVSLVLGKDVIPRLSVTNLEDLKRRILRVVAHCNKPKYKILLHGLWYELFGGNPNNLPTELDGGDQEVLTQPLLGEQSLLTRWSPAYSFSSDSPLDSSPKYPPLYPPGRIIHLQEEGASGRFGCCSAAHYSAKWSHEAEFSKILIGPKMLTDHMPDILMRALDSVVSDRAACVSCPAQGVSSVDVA
The depositor's hits bear a star; x = no result given.

SMILES	Cneo AK release	rRNA inh HTS	MT1-MMP act inh	SKN-1 inh	iPSC survival up	DAGLB inh
C[C@H](CO)N1C[C@H](C)[C@H](CN(C)C(=O)NC2CCCCC2)OCCCC[C@H](C)Oc2ccc(NC(=O)Nc3ccc(F)cc3)cc2C1=O	0.4	-3.6	x	x	x	x
O=C(NNC(=O)c1cc2ccccc2o1)c1ccncc1	-0.3	-2.3	1.1	1.9	0.0	-0.5
CCn1c(SCc2ccccc2)nc2ccccc2c1=O	1.6	-32.2*	1.0	3.2	0.1	-10.1
COc1ccc(C)cc1NC(=O)c1ccc(CN2CCc3ccccc3C2)cc1	0.1	-23.6*	-2.9	-17.2	0.1	-4.3
C[C@@H]1CN([C@@H](C)CO)C(=O)Cc2cc(NC(=O)C3CC3)ccc2O[C@H]1CN(C)C(=O)Nc1ccccc1	3.0	-0.5	x	x	x	x
C[C@@H]1CCCCO[C@H](CN(C)C(=O)Nc2cccc3ccccc23)[C@H](C)CN([C@@H](C)CO)C(=O)c2cc(NC(=O)Nc3cccc4ccccc34)ccc2O1	1.3	2.9	x	x	x	x
CC(C)CCNC(=O)NC(=O)COc1ccccc1C#N	-0.5	x	10.5	37.8*	0.4	0.7
COc1ccccc1-c1ccc2c(c1)O[C@@H](CN(C)C(=O)c1cccnc1)[C@H](C)CN([C@@H](C)CO)S2(=O)=O	83.8*	-1.0	x	x	x	x
O=C(C[C@@H]1CC[C@H]2[C@@H](COC[C@H](O)CN2CC2CCCC2)O1)NCC1CC1	x	-0.5	x	x	x	x
COc1ccc(-c2c(C(F)(F)F)nn(C)c2NC(=O)c2cccnc2)cc1	-0.5	-8.8	-4.6	7.9	0.0	x
CCCCCCn1c(SCC(=O)Nc2cc(C)on2)nc2ccccc2c1=O	x	x	-4.8	0.2	-0.1	-5.0
O=C(CSc1nc(-c2ccco2)cc(C(F)(F)F)n1)NN1CCOCC1	x	13.4	-0.8	-1.1	4.1	-1.3
O=C(CCN1CCCCC1)NCC[C@H]1CC[C@H](NC(=O)C2CCOCC2)[C@@H](CO)O1	-10.2	1.9	x	x	x	x
CCOC(=O)c1ccc(NC(=S)N2CCSC2c2c(F)cc(F)cc2F)cc1 (stereo not drawn)	x	-27.6*	7.3	7.4	-1.0	-6.9
CO[C@H]1CN(C)C(=O)c2ccc(NC(=O)NC(C)C)cc2OC[C@@H](C)NC[C@H]1C	82.4*	2.3	x	x	x	x
O=C(/C=C/c1ccccc1)Nc1cccnc1Oc1ccccc1F	-9.0	-16.4*	-0.2	10.0	-0.4	-6.4
O=C(Nn1c(COc2ccccc2)nc2ccccc2c1=O)C(Cl)(Cl)Cl	8.0	-15.3*	-3.2	7.8	0.3	3.3
CCOc1cccc(/C=C/c2ccc3cccc(O)c3n2)c1OC	-8.2	-37.0*	0.9	5.8	-0.3	-9.7
CC1CC(C)CN(C(=O)c2ccc(-c3ccc([N+](=O)[O-])cc3)o2)C1 (stereo not drawn)	3.7	-20.9*	1.2	-4.5	1.3	-2.2
C[C@@H]1CN([C@H](C)CO)C(=O)c2cc(NS(=O)(=O)c3cccs3)ccc2O[C@@H]1CN(C)S(=O)(=O)c1ccccc1	2.1	-2.5	x	x	x	x
O=C(CSc1nc2ccccc2o1)c1ccc2c(c1)OCCO2	0.6	x	1.4	36.6*	-3.1	-14.0
C[C@@H]1CN([C@H](C)CO)C(=O)c2cccc(NC(=O)C3CCCCC3)c2O[C@@H]1CN(C)S(=O)(=O)c1cccs1	-9.3	-4.9	x	x	x	x
Clc1cccc(Cl)c1COn1nnc2ccccc21	-4.2	x	0.9	31.7	4.6	-7.7
Oc1[nH]c2ccccc2c1N=Nc1ccccn1	x	16.2	2.4	5.7	-1.6	0.8
CC1=C(C(=O)OC2CCCCC2)C(c2ccccc2)NC(=O)N1 (stereo not drawn)	-10.3	-5.4	-0.9	15.4	4.6	2.1
SMILES	Cneo AK release	rRNA inh HTS	MT1-MMP act inh	SKN-1 inh	iPSC survival up	DAGLB inh
O=C(Nc1ccc(Br)c(Cl)c1)c1ccco1	-6.9	x	-0.9	86.2*	-1.6	-1.5
COn1c(-c2ccc(Cl)cc2)nc2ccc(Cl)cc21	-2.0	x	1.9	87.4*	-1.0	-12.8
CN(C)CCCNC(=O)[C@H]1[C@H](CO)[C@H]2Cn3c(cccc3=O)[C@@H]1N2CC1CC1	1.0	1.6	x	x	x	x
COc1ccc(C#Cc2ccc([C@@H]3[C@@H](CO)N4C(=O)CN(C(=O)c5ccccc5)C[C@@H]34)cc2)cc1	x	4.7	x	x	x	x
CC(C)CC#Cc1ccc2c(c1)O[C@@H](CN(C)CC1CCOCC1)[C@H](C)CN([C@H](C)CO)S2(=O)=O	6.0	-17.5	x	x	x	x
Clc1ccc(-c2nc(CSc3ccccn3)cs2)cc1	1.4	-0.5	-0.3	58.4*	2.4	-21.8
CCCC#Cc1cnc2c(c1)C(=O)N([C@@H](C)CO)C[C@@H](C)[C@H](CN(C)Cc1ccccc1)O2	-0.4	2.8	x	x	x	x
O=C(CCN1C(=O)S/C(=C\C=C\c2ccccc2)C1=O)Nc1ccc(O)cc1	1.3	-24.6*	-10.2	23.0	0.0	-0.1
CCN(CC)S(=O)(=O)c1ccc(N2CCCC2)c(NC(=O)Cc2ccc(OC)cc2)c1	0.0	-33.9*	-1.1	10.5	0.2	1.2
Cc1cccc(C)c1NC(=O)c1cccnc1	2.8	22.2	1.1	-9.3	0.5	-2.1
O=C(COC(=O)c1cc(S(=O)(=O)N2CCCCC2)ccc1N1CCOCC1)NCCc1ccc(F)cc1	x	-20.5*	5.5	-2.9	-0.2	-0.3
O=C1CS/C(=N/N=C/c2ccncc2)N1	0.1	5.5	0.1	9.7	0.4	x
CN(C)/N=C/C=C1\CCC/C(=C\c2ccc(F)c(F)c2)C1=O	x	-27.0*	-7.5	-1.2	0.3	x
CCNC(=O)Nc1ccc2c(c1)C(=O)N(C)[C@H]1CC[C@H](CC(=O)N[C@@H](C)c3ccccc3)O[C@H]1CO2	90.6*	1.3	x	x	x	x
COc1ccc(CNC(=O)C[C@@H]2CC[C@@H](NC(=O)c3ccc4c(c3)OCO4)[C@H](CO)O2)cc1	1.4	0.7	x	x	x	x
C[C@H]1CN([C@@H](C)CO)C(=O)c2cc(-c3ccc(F)cc3)cnc2O[C@@H]1CN(C)CC1CCCCC1	90.0*	5.4	x	x	x	x
CCCC#Cc1cnc2c(c1)C(=O)N([C@H](C)CO)C[C@H](C)[C@H](CN(C)C(=O)Nc1c(C)noc1C)O2	2.6	-0.6	x	x	x	x
CCOc1ccc(OCC)c(NC(=O)CSc2nc3c(c(=O)n(C)c(=O)n3C)n2C(C)C)c1	5.8	-27.4*	-0.3	-3.1	-1.5	-2.7
Cc1noc(C)c1NC(=O)Nc1cccc2c1O[C@H](CN(C)S(=O)(=O)c1ccc(F)cc1)[C@@H](C)CN([C@@H](C)CO)C2=O	-6.8	-0.7	x	x	x	x
C[C@H](CO)N1C[C@H](C)[C@@H](CN(C)Cc2ccc(-c3ccccc3)cc2)Oc2ccc(NC(=O)Nc3ccc(C(F)(F)F)cc3)cc2C1=O	98.7*	8.6	x	x	x	x
COCC(=O)N1C[C@H](C)[C@H](OC)CN(C)C(=O)c2cc(NC(=O)NC(C)C)ccc2OC[C@@H]1C	39.6	1.7	x	x	x	x
